# rCAG RNA binder – binders of r(CAG) RNA repeats, primary screen, biochemical, fluorescence; 1.3% of 370,000 active; AID 651821, 2012; r(CAG) RNA repeat, TO-PRO-1 dye displacement fluorescence; inhibition, % at 3 µM;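 active = inhibition above the plate cutoff, the mean of all test compounds on that plate plus 3 SD, cut at about 35% in these data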;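 also: 0% = DMSO alone and 100% = 100 µM mitoxantrone as full dye displacement; higher means more dye released from RNA so lower well fluorescence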
# NadD inh – inhibitors of S. aureus NadD, primary screen, biochemical, colorimetric, uHTS; Nicotinate-nucleotide adenylyltransferase NadD (Staphylococcus aureus N315); purified NadD enzyme, colorimetric absorbance read-out; inhibition, % at 20 µM; 0.78% of 360,000 active; AID 602399, 2012; in the data active = inhibition above about 26%
# ASAP1 GAP inh – inhibitors of human ASAP1 ArfGAP activity, primary screen, biochemical, fluorescence polarization. 0.19% of 360,000 active. inhibition, % at 16.5 µM. Arf-GAP with SH3 domain, ANK repeat and PH domain-containing protein 1 (Homo sapiens), …. ASAP1-stimulated ARF1 GTP hydrolysis, GDP FP detection; in the data active = inhibition above about 25%;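 also: 0% = vehicle with enzyme and substrate and 100% = no enzyme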
# Target sequence (Q9ULH1 325-724 limits assumed): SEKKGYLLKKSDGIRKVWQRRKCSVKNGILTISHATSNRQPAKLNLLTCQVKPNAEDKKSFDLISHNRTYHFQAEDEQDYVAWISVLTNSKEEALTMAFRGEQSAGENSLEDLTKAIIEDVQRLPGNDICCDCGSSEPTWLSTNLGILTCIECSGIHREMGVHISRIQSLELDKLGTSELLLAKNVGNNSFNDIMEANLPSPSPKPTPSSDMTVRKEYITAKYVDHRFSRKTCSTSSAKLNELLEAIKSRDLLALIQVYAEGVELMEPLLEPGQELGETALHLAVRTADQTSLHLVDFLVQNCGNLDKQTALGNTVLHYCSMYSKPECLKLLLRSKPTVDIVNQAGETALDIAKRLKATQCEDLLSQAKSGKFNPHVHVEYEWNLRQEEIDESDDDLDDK
# ARFGAP1 inhibitor – inhibitors of rat ARFGAP1 GAP activity, primary screen, biochemical, fluorescence polarization, GDP tracer | Arfgap1-stimulated ARF1 GTP hydrolysis, GDP FP detection | 0.26% of 360,000 active | ADP-ribosylation factor GTPase-activating protein 1 (Rattus norvegicus), Q62848 | inhibition, % at 16.5 µM;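 active = inhibition above a per-plate limit, mean inhibition of low control wells plus 3 SD, cut at about 25% in these data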;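 also: 0% = DMSO wells with enzyme and 100% = wells lacking Arfgap1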
# Target sequence (Q62848 1-136 limits assumed): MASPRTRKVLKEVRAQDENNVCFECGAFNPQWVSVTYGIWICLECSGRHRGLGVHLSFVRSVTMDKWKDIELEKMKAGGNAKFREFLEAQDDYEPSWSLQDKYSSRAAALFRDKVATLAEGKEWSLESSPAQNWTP
#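 Material: rat Arfgap1 catalytic domain, aa 1-136; also added: human ARF1(Δ1-17)-GTP substrate; compound dosing: one concentration, 16.5 µM, DMSO 1.26%; incubation: GTP hydrolysis reaction 2 h at 25 °C; measured by: Tracer-displacement fluorescence polarization with EDTA stop, 620/688 nm; evaluation: % inhibition from polarization; repeats: one replicate per compound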
# rCAG bind conf – small molecules binding CAG repeat RNA – biochemical, fluorescence, confirmation | 70% of 4,300 active | r(CAG) RNA repeat, TO-PRO-1 dye displacement fluorescence | shares compounds with rCAG RNA binder | inhibition, % at 3 µM;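 active = inhibition above a per-plate cutoff, the mean inhibition of sample wells plus 3 SD, cut at about 35% in these data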;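 also: loss of TO-PRO-1 fluorescence as compound displaces dye from 1x1 AA loop RNA; 0% = DMSO only wells and 100% = 100 µM mitoxantrone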
# DNA CAG counter – displacement of TO-PRO-1 from CAG DNA duplex, counter-screen for rCAG RNA repeat binder project, biochemical, fluorescence, TO-PRO-1 dye, d(CAG) DNA oligo. shares compounds with rCAG RNA binder. d(CAG) DNA oligo TO-PRO-1 dye displacement. inhibition, % at 3 µM. 94% of 4,300 active. AID 652068, 2013;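 active = inhibition above its plate's cutoff, the mean test-well inhibition plus 3 SD, cut at about 4.8% in these data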;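 also: 0% = DNA dye mix with DMSO and 100% = 100 µM mitoxantrone; hits displace the dye from DNA and so lower well fluorescence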
# DNA CAG DR – inhibitors of DNA CAG/GTC TO-PRO-1 complex, dose response, counter-screen for rCAG RNA repeat binder project, biochemical, fluorescence, TO-PRO-1 dye; DNA CAG/GTC duplex TO-PRO-1 dye displacement fluorescence; shares compounds with rCAG RNA binder; IC50, µM; 20% of 250 active; in the data active = IC50 below about 10 µM
# The depositor's hits bear a star; / = no result given. An excerpt weighted towards active compounds, which were near 2.2% of everything screened.
SMILES,rCAG RNA binder,NadD inh,ASAP1 GAP inh,ARFGAP1 inhibitor,rCAG bind conf,DNA CAG counter,others
COc1ccc(S(=O)(=O)Nc2c(C(=O)O)[nH]c3ccc(OC)cc23)c(OC)c1,36*,-6,-12,-13,24,10*,
CCCOc1ccc(-c2csc3ncn(Cc4ccc(C(=O)O)cc4)c(=O)c23)cc1,51*,7,6,-1,40*,11*,
N#C/C(=C(/O)CN1CCCCC1)c1nc(-c2ccc(Cl)cc2)cs1,6,4,12,5,/,/,
COc1ccc(/C=C2/CN(Cc3ccc(OC)cc3OC)C3=N[C@H](c4ccccc4)CC(=O)N32)cc1,6,/,/,/,/,/,
CC[C@@H]1C=C(C(=O)O)[C@H](c2ccc(Cl)cc2)N1S(=O)(=O)c1ccc(C)cc1,24,1,-1,2,/,/,
O=S(=O)(Nc1ccc(S(=O)(=O)N2CCCCC2)cc1)c1ccc(Br)s1,60*,-3,7,1,60*,16*,
Cc1ccc(S(=O)(=O)/N=C2/NC(=O)/C(=C/c3ccccc3)S2)cc1,84*,14,-12,5,71*,30*,DNA CAG DR=4.9*
COc1ccc(CN2C[C@]3(C=C(C)Cn4c(=O)n(-c5ccccc5)c(=O)n43)N=C2NC(=O)c2ccccc2)c(OC)c1,42*,/,/,/,43*,18*,
C=CCOC(=O)N1CCN(C(=O)c2ccc3nc(C)n(C4CCCC4)c3c2)CC1,1,/,/,/,/,/,
O=C(O)COc1ccc(/C=C/C(=O)c2ccc3ccccc3c2)cc1,/,1,/,/,/,/,
O=C(O)c1ccc(-c2ccc(/C=N/Nc3ccc([N+](=O)[O-])cc3)o2)cc1,25,2,7,3,/,/,
NNC(=O)c1cc2ccccc2cc1NS(=O)(=O)c1ccccc1,54*,4,-1,-10,14,5.0*,
CCCCCCCC(=O)NNC(=O)Cc1ccccc1,/,1,/,/,/,/,
CC(c1ccccc1)N1C(=O)c2ccc(C(=O)Nc3ccc(Br)cc3C(=O)O)cc2C1=O (stereo not drawn),52*,14,5,-12,81*,77*,
Cc1ccc(-c2nn(-c3ccccc3)cc2/C=N/NS(=O)(=O)c2ccccc2)cc1,37*,17,4,-7,41*,14*,
CCCCNC(=O)O[C@@H]1C[C@H]2CCC(=O)N3CC[C@@H](C1)[C@@H]23,-4,-3,2,3,/,/,
O=C(COC(=O)c1ccccc1)Nc1ncc([N+](=O)[O-])s1,60*,13,-1,-10,70*,37*,
COc1ccc(-c2nn(-c3ccccc3)cc2/C=C2/SC(=S)N(CCC(=O)O)C2=O)c(C)c1,19,25,1,1,/,/,
Nc1nnc(-c2ccco2)s1,-1,2,1,2,/,/,
CCc1cccc(C)c1NC(=O)CCCSc1nc2ccccc2s1,1,-1,17,2,/,/,
O=C(O)CN1C(=O)/C(=C\c2cccc(OCc3ccc(Cl)cc3)c2)SC1=S,78*,12,-9,-13,91*,64*,
Cc1ccc(C(O)c2ncc(-c3ccc(C(F)(F)F)cc3)[nH]2)cc1F (stereo not drawn),1,-6,-19,10,/,/,
C[C@@H]1[C@H](O)[C@@H](C)/C=C/C=C/C=C/C=C/C=C/C=C/C=C/[C@H](OC2O[C@H](C)[C@@H](O)[C@H](N)[C@@H]2O)C[C@@H]2O[C@](O)(C[C@@H](O)C[C@@H](O)[C@H](O)CC[C@@H](O)C[C@@H](O)CC(=O)O[C@H]1C)C[C@H](O)[C@H]2C(=O)O (stereo partly drawn),41*,/,/,/,44*,14*,DNA CAG DR=>30
O=C(Nc1sc2c(c1C(=O)O)CCCC2)c1ccc(Cl)cc1,69*,-2,-3,0,50*,14*,
N#C/C(=C\c1ccc(O)c([N+](=O)[O-])c1)c1nc2ccccc2s1,88*,8,-3,3,82*,43*,
SMILES,rCAG RNA binder,NadD inh,ASAP1 GAP inh,ARFGAP1 inhibitor,rCAG bind conf,DNA CAG counter,others
CC(OC(=O)C1=Cc2ccccc2OC1)C(=O)NC1CCCC1 (stereo not drawn),2,4,3,-8,/,/,
CCN(CC)CCCNC(=O)c1cn(C(C)c2ccccc2)nn1 (stereo not drawn),3,/,/,/,/,/,
O=C1C(=Cc2cn(-c3ccccc3)nc2-c2ccc(OCc3ccccc3F)cc2)SC(=S)N1CCS(=O)(=O)O,72*,30*,-7,-9,65*,45*,
Cc1ccc(NS(=O)(=O)c2ccc(Cl)s2)nc1,3,0,12,4,/,/,
CCOc1ccccc1NC(=O)CCN1CCN(S(=O)(=O)c2ccc(Br)cc2)CC1,36*,1,-3,-1,3,1,
CCOC(=O)C1=C[C@@H](CC)N(S(=O)(=O)c2ccc(C)cc2)[C@H]1c1cccs1,0,-10,4,1,/,/,
O=C(Nc1ccc(-c2nc3ccccc3[nH]2)cc1)c1ccccc1NS(=O)(=O)c1ccc(F)cc1,92*,25,11,20,90*,70*,
CC(C)(C)c1ccc(Oc2ccc(NC(=O)C3CC=CCC3C(=O)O)cc2)cc1 (stereo not drawn),35*,7,-19,-9,45*,12*,
C=CCN1C(=O)/C(=C/c2ccc(OC(C)=O)c(OCC)c2[N+](=O)[O-])SC1=S,80*,3,17,6,42*,12*,
Cc1ccc(S(=O)(=O)NC(=O)C2(C)CCN2C(=O)Cc2ccc(-c3ccccc3)cc2)cc1 (stereo not drawn),58*,3,16,-16,53*,15*,
Cc1ccc2nc(-c3ccc(NC(=O)CSc4nnc(-c5cccc(Cl)c5)n4Cc4ccco4)cc3)sc2c1,45*,/,/,/,16,8.7*,
COc1cccc(/C=N/Nc2snc(SC)c2C#N)c1O,75*,-2,-1,10,48*,19*,
CC(C)C[C@H]1CN(CCCC[C@@H]2CNC(=O)C(=O)N2CCc2ccccc2)C(=O)C(=O)N1CCc1ccccc1,0,17,0,4,/,/,
Cc1nc(-c2ccccc2)sc1C(=O)NS(=O)(=O)c1ccc(CN2CCN(c3ccccc3)CC2)cc1,83*,22,12,-1,81*,45*,
Cc1ccc(C(=O)Nc2ccccc2C(=O)O)cc1S(=O)(=O)Nc1ccc(Br)cc1,83*,6,-10,1,86*,56*,
O=C(O)c1ccc2c(c1)S(=O)(=O)c1cc(N3CCN(c4cnccn4)CC3)ccc1C2=O,35*,2,-9,-4,46*,14*,

# Assay outcomes from PubChem.
